Data published in ChEMBL document CHEMBL4715702, “Overcoming multidrug resistance by targeting mitochondria with NO-donating doxorubicins” (Bioorg Med Chem, 2016).
Activity calls are given as the source filed them. The rule behind the calls is not given here.

Assays:
[1] = Prodrug release in doxrubicin-resistant human HT-29 cells assessed as increase in NO level by measuring induction of P-glycoprotein nitration in mitochondria at 5 uM incubated for 24 hrs by western blot analysis; details: ht-29, 24 h
How it was run: (§1)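 Cells 24 h with 5 µmol/L compound. Mitochondrial extracts, 10 µg protein, run on SDS-PAGE and probed for Pgp, porin as loading control; nitration detected by Western blot with peroxidase secondary and chemiluminescence. Representative of three experiments.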

[2] = Prodrug release in human HT-29 cells assessed as increase in NO level by measuring induction of P-glycoprotein nitration in plasma membrane at 5 uM incubated for 24 hrs by western blot analysis; assay type: cell membranes, Cell membrane; details: ht-29, 24 h
How it was run: (§2)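 Cells 24 h with 5 µmol/L compound. Plasma-membrane proteins isolated by surface biotinylation, 50 µg run on SDS-PAGE, probed for Pgp with pancadherin loading control; nitration detected by Western blot, peroxidase secondary and chemiluminescence. Representative of three experiments.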

[3] = Stability of the compound assessed as human serum esterase-mediated compound hydrolysis by measuring half life at 100 uM by RP-HPLC analysis; assay type: ADME, cell-free
How it was run: (§3)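 Compound from 10 mM DMSO stock added to human male AB serum preheated to 37 °C, 100 µM final, incubated at 37 ± 0.5 °C. Aliquots deproteinized with acetonitrile/0.1% HCOOH, centrifuged, filtered. Parent and degradation products quantified by RP-HPLC (234 and 480 nm) against 1–100 µM calibration. At least triplicate.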

[4] = Prodrug release in human HT-29 cells assessed as increase in NO level by measuring induction of P-glycoprotein nitration in mitochondria at 5 uM incubated for 24 hrs by western blot analysis; details: ht-29, 24 h; how it was run: as §1
HT-29 [5] = experiment: Induction of apoptosis in doxorubicin-resistant human HT29 cells assessed as activation of caspase 9 using LEHD-AMC substrate at 5 uM incubated for 24 hrs by fluorescence based assay; assay type: functional, cell-based
How it was run: (§4)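 Cells 24 h in 5 µmol/L compound or fresh medium, lysed in HEPES/KOH buffer pH 7.5. 20 µg lysate incubated 1 h at 37°C with 20 µmol/L LEHD-AMC (caspase 9) or DEVD-AMC (caspase 3) in HEPES/CHAPS/sucrose/DTT buffer pH 7.5. Stopped with ice-cold 0.1% TCA; AMC fluorescence ex 380/em 460 nm, converted to nmol AMC/µg protein via AMC standards. Triplicate.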

[6] = Prodrug release in doxorubicin-resistant human HT-29 cells assessed as increase in NO level by measuring induction of P-glycoprotein nitration in plasma membrane at 5 uM incubated for 24 hrs by western blot analysis; assay type: cell membranes, Cell membrane; details: ht-29, 24 h; how it was run: as §2
HT-29 [7] = experiment: Induction of apoptosis in doxorubicin-resistant human HT29 cells assessed as activation of caspase 3 using DEVD-AMC substrate at 5 uM incubated for 24 hrs by fluorescence based assay; assay type: functional, cell-based; how it was run: as §4
[8] = Prodrug release in human HT-29 cells assessed as increase in NO level by measuring plasma membrane associated MRP1/BCRP nitration mediated drug uptake at 5 uM incubated for 24 hrs by spectrofluorometric analysis; assay type: ADME, cell membranes; details: ht-29, 24 h
How it was run: (§5)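 Cells 24 h with 5 µmol/L compound; DOXO in whole-cell lysates measured fluorimetrically (ex 475/em 553 nm), cell-free blank subtracted, converted to nmol DOXO/mg protein by calibration curve. Triplicate, mean ± SD.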

[9] = Prodrug release in doxorubicin-resistant human HT-29 cells assessed as increase in NO level by measuring plasma membrane associated MRP1/BCRP nitration mediated drug uptake at 5 uM incubated for 24 hrs by spectrofluorometric analysis; assay type: ADME, cell membranes; details: ht-29, 24 h; how it was run: as §5
HT-29 [10] = experiment: Induction of apoptosis in human HT29 cells assessed as activation of caspase 3 using DEVD-AMC substrate at 5 uM incubated for 24 hrs by fluorescence based assay; assay type: functional, cell-based; how it was run: as §4
[11] = Prodrug release in human HT-29 cells assessed as increase in NO level by measuring nitrite release at 5 uM incubated for 24 hrs by spectrophotometric analysis; assay type: ADME, cell-based; details: ht-29, 24 h
How it was run: (§6)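 After 24 h culture with 5 µmol/L compound, medium mixed 1:1 with Griess reagent, 10 min 37°C in dark, absorbance 540 nm. Cell-free blank subtracted; nitrite expressed as nmol/mg cell protein. HT29/dx maintained in 200 nmol/L DOXO. Triplicate, mean ± SD (n = 3).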

[12] = Prodrug release in doxorubicin-resistant human HT-29 cells assessed as increase in NO level by measuring nitrite release at 5 uM incubated for 24 hrs by spectrophotometric analysis; assay type: ADME, cell-based; details: ht-29, 24 h; how it was run: as §6
HT-29 [13] = experiment: Induction of apoptosis in human HT29 cells assessed as activation of caspase 9 using LEHD-AMC substrate at 5 uM incubated for 24 hrs by fluorescence based assay; assay type: functional, cell-based; how it was run: as §4
H9c2 = experiment: Cardiotoxicity against rat H9c2 cells assessed as LDH release at 5 uM incubated for 24 hrs; assay type: toxicity, cell-based; details: h9c2, 24 h
How it was run: (§7)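 Extracellular medium spun 12,000 × g 5 min; cells detached, sonicated in 82.3 mmol/L triethanolamine phosphate-HCl pH 7.6. LDH activity read in medium and lysate at 340 nm over 6 min, as µmol NADH oxidized/min/dish; extracellular LDH given as % of total dish activity. Compounds from DMSO stock, 5 µM final, 1% DMSO; controls 1% DMSO. Triplicate, mean ± SD.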

[14] = Prodrug release in human HT-29 cells assessed as increase in NO level by measuring mitochondria associated MRP1/BCRP nitration mediated drug uptake at 5 uM incubated for 24 hrs by spectrofluorometric analysis; assay type: ADME; details: ht-29, 24 h
How it was run: (§8)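 Cells 24 h with 5 µmol/L compound; mitochondrial fractions isolated (porin check by immunoblot), DOXO measured fluorimetrically (ex 475/em 553 nm) with blank subtraction and calibration curve; expressed as nmol DOXO/mg mitochondrial protein. Triplicate, mean ± SD.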

[15] = Prodrug release in doxorubicin-resistant human HT-29 cells assessed as increase in NO level by measuring mitochondria associated MRP1/BCRP nitration mediated drug uptake at 5 uM incubated for 24 hrs by spectrofluorometric analysis; assay type: ADME; details: ht-29, 24 h; how it was run: as §8
HT-29 [16] = experiment: Upregulation of iNOS protein expression in human HT-29 cells; assay type: functional, cell-based
How it was run: (§9)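 HT29 and HT29/dx cells incubated 24 h with compound or fresh medium; lysed in MLB buffer pH 7.5, sonicated, centrifuged 13,000 x g 10 min 4°C; iNOS detected in whole-cell lysate by Western blotting.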

HT-29 [17] = experiment: Upregulation of iNOS protein expression in doxorubicin-resistant human HT-29 cells; assay type: functional, cell-based; how it was run: as §9
HT-29 [18] = experiment: Cytotoxicity against human HT-29 cells assessed as LDH release at 5 uM incubated for 24 hrs; assay type: functional, cell-based; how it was run: as §7
HT-29 [19] = experiment: Cytotoxicity against doxorubicin-resistant human HT-29 cells assessed as LDH release at 5 uM incubated for 24 hrs; assay type: functional, cell-based; how it was run: as §7
[20] = Stability of the compound assessed as human serum esterase-mediated compound hydrolysis by measuring parent compound remaining at 100 uM measured after 24 hrs by RP-HPLC analysis; assay type: ADME, cell-free; details: read-out: Stabilty; how it was run: as §3

Row | Compound | Activity [1] | Activity [2] | half-life at 100 µM [3] [h] | Activity [4] | Activity (HT-29 [5]) | Activity [6] | Activity (HT-29 [7]) | Drug uptake [8] | Drug uptake [9] | Activity (HT-29 [10]) | Drug metabolism [11] | Drug metabolism [12] | Activity (HT-29 [13]) | Activity (H9c2) | Activity (HT-29 [16]) | Activity (HT-29 [17]) | also measured
1 | COc1cccc2c1C(=O)c1c(O)c3c(c(O)c1C2=O)C[C@@](O)(C(=O)COC(=O)c1ccc(OCCCO[N+](=O)[O-])cc1)C[C@@H]3O[C@H]1C[C@H](N)[C@H](O)[C@H](C)O1.Cl | Not Active | Not Active | 26.7 | Not Active | inactive | Not Active | inactive | Active | Active | inactive | Metabolite_Detected | Metabolite_Detected | inactive |  |  |  | 
2 | COc1cccc2c1C(=O)c1c(O)c3c(c(O)c1C2=O)C[C@@](O)(C(=O)COC(=O)c1ccc(CCCO[N+](=O)[O-])cc1)C[C@@H]3O[C@H]1C[C@H](N)[C@H](O)[C@H](C)O1.Cl | Not Active | Not Active | 24.6 | Not Active | inactive | Not Active | inactive | Active | Active | inactive | Metabolite_Detected | Metabolite_Detected | inactive |  |  |  | 
3 | COc1cccc2c1C(=O)c1c(O)c3c(c(O)c1C2=O)C[C@@](O)(C(=O)CO)C[C@@H]3O[C@H]1C[C@H](N)[C@H](O)[C@H](C)O1 [DOXORUBICIN] |  | Not Active |  |  |  |  |  | Active | Not Active |  | Metabolite_Detected |  |  | Toxic | Active | inactive | Drug uptake [14]: Active; Drug uptake [15]: Not Active
4 | COc1cccc2c1C(=O)c1c(O)c3c(c(O)c1C2=O)C[C@@](O)(C(=O)COC(=O)CCCC(CO[N+](=O)[O-])O[N+](=O)[O-])C[C@@H]3O[C@H]1C[C@H](N)[C@H](O)[C@H](C)O1.Cl (stereo partly drawn) |  |  | 6 |  | inactive |  | inactive |  |  | inactive | Metabolite_Detected | Metabolite_Detected | inactive |  |  |  | 
5 | COc1cccc2c1C(=O)c1c(O)c3c(c(O)c1C2=O)C[C@@](O)(C(=O)COC(=O)c1ccc(C(=O)OCO/N=[N+](\[O-])N2CCCC2)cc1)C[C@@H]3O[C@H]1C[C@H](N)[C@H](O)[C@H](C)O1.Cl | Not Active |  | 2.8 | Not Active | inactive |  | inactive | Not Active |  | inactive | Metabolite_Detected | Metabolite_Detected | inactive |  |  |  | Activity [9]: Not Active
6 | COc1cccc2c1C(=O)c1c(O)c3c(c(O)c1C2=O)C[C@@](O)(C(=O)COC(=O)c1ccc(OCC(CO[N+](=O)[O-])O[N+](=O)[O-])cc1)C[C@@H]3O[C@H]1C[C@H](N)[C@H](O)[C@H](C)O1.Cl (stereo partly drawn) | Not Active | Not Active | 34.7 | Not Active | inactive | Not Active | inactive | Active | Active | inactive | Metabolite_Detected | Metabolite_Detected | inactive |  |  |  | 
7 | COc1cccc2c1C(=O)c1c(O)c3c(c(O)c1C2=O)C[C@@](O)(C(=O)COC(=O)CCCCCO[N+](=O)[O-])C[C@@H]3O[C@H]1C[C@H](N)[C@H](O)[C@H](C)O1.Cl |  |  | 4.9 |  |  | Not Active |  | Active | Active |  | Metabolite_Detected | Metabolite_Detected |  |  |  |  | 
8 | COc1cccc2c1C(=O)c1c(O)c3c(c(O)c1C2=O)C[C@@](O)(C(=O)COC(=O)c1ccc(Oc2no[n+]([O-])c2S(=O)(=O)c2ccccc2)cc1)C[C@@H]3O[C@H]1C[C@H](N)[C@H](O)[C@H](C)O1.Cl |  |  | > 24 |  | Active |  | Active |  |  | Active | Metabolite_Detected | Metabolite_Detected | Active | Non-Toxic | Active | Active | Activity (HT-29 [18]): Active; Activity (HT-29 [19]): Active; remaining at 24 h, 100 µM [20]: 73.5%
9 | COc1cccc2c1C(=O)c1c(O)c3c(c(O)c1C2=O)C[C@@](O)(C(=O)COC(=O)c1ccc(CC(CO[N+](=O)[O-])O[N+](=O)[O-])cc1)C[C@@H]3O[C@H]1C[C@H](N)[C@H](O)[C@H](C)O1 (stereo partly drawn) |  | Not Active | 16 |  | Active | Not Active | Active | Active | Active | Active | Metabolite_Detected | Metabolite_Detected | Active | Non-Toxic | Active | Active | Drug uptake [14]: Active; Drug uptake [15]: Active; Activity (HT-29 [18]): Active; Activity (HT-29 [19]): Active
